In ChEMBL document CHEMBL1165999, “Cytotoxic ent-kaurane diterpenoids from Isodon rubescens var. lushiensis” (J Nat Prod, 2010):

Experiments:
[1] = tested on: HL-60; assay: Cytotoxicity against human HL60 cells after 48 hrs by MTT assay; assay type: functional, cell-based; details: HL-60, 48 h
How it was run: (§1)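 Cells grown in RPMI-1640 or DMEM with 10% FBS at 37 °C, 5% CO2, seeded at 1 × 10^5 cells/mL. Adherent lines were left 12 h to attach; suspension cells were added just before dosing. Various concentrations were tested in triplicate for 48 h, with cisplatin and paclitaxel controls. MTT (100 µg) was then added for 4 h, cells lysed in 20% SDS-50% DMF, and OD read at 595 nm. IC50 was calculated by the Reed-Muench method.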

[2] = tested on: SMMC-7721; assay: Cytotoxicity against human SMMC7721 cells after 48 hrs by MTT assay; assay type: functional, cell-based; details: SMMC-7721, 48 h; how it was run: as §1
[3] = tested on: A549; assay: Cytotoxicity against human A549 cells after 48 hrs by MTT assay; assay type: functional, cell-based; details: A549, 48 h; how it was run: as §1
[4] = tested on: SK-BR-3; assay: Cytotoxicity against human SK-BR-3 cells after 48 hrs by MTT assay; assay type: functional, cell-based; details: SK-BR-3, 48 h; how it was run: as §1
[5] = tested on: PANC-1; assay: Growth inhibition of human PANC1 cells after 48 hrs by MTT assay; details: PANC-1, 48 h

Row | IC50 [5] | SMILES | IC50 [1] | IC50 [2] | IC50 [3] | IC50 [4]
1 | 8.6 µM | C=C1C(=O)[C@@]23[C@@H]4C[C@@H]5C(C)(C)CCC[C@@]5([C@@H](O)O4)[C@@H]2[C@@H](O)C[C@@H]1[C@H]3O | 1.2 µM | 6.2 µM | 5.9 µM | 4.4 µM
2 | 6.6 µM | C=C1C(=O)[C@@]23[C@H](O)C[C@@H]4[C@@](C)(CO)CCC[C@@]4(COC(C)=O)[C@@H]2CC[C@@H]1[C@H]3O [ISOLUSHININ H] | 2.5 µM | > 10 µM | > 10 µM | 6.1 µM
3 | > 10 µM | C=C1C(=O)[C@@]23[C@H](O)C[C@@H]4C(C)(C)CCC[C@@]4(COC(C)=O)[C@@H]2[C@@H](O)[C@H](O)[C@@H]1[C@H]3O [ISOLUSHININ G] | > 10 µM | > 10 µM | > 10 µM | > 10 µM
4 | > 10 µM | C=C1C(=O)[C@@]23CC[C@@H]4C(C)(C)CC[C@H](O)[C@@]4(C)[C@@H]2[C@@H](O)C[C@@H]1[C@H]3O [PHYLLOSTACHYSIN H] | 6.4 µM | > 10 µM | > 10 µM | > 10 µM
5 | < 0.008 µM | CC(=O)O[C@H]1C(=O)[C@@]2(C)[C@H]([C@H](OC(=O)c3ccccc3)[C@]3(O)C[C@H](OC(=O)[C@H](O)[C@@H](NC(=O)c4ccccc4)c4ccccc4)C(C)=C1C3(C)C)[C@]1(OC(C)=O)CO[C@@H]1C[C@@H]2O [PACLITAXEL] | < 0.008 µM | < 0.008 µM | 1.4 µM | 0.11 µM
6 | > 10 µM | C=C1[C@@H](O)[C@]23[C@H](O)[C@H]1CC[C@H]2[C@@]12CO[C@@]3(O)[C@@H](O)[C@@H]1C(C)(C)CC[C@@H]2O [ENMENOL] | 6.7 µM | > 10 µM | > 10 µM | > 10 µM
7 | 9.8 µM | C=C1C(=O)[C@@]23[C@@H]4C[C@@H]5C(C)(C)CCC[C@@]5([C@@H](OC)O4)[C@@H]2[C@@H](O)C[C@@H]1[C@H]3O | 0.95 µM | 4.4 µM | 5.6 µM | 3.3 µM
8 | 4.5 µM | C=C1C(=O)[C@@]23[C@H](O)C[C@@H]4C(C)(C)CCC[C@@]4(C)[C@@H]2[C@@H](O)C[C@@H]1[C@H]3O [PHYLLOSTACHYSIN F] | 0.85 µM | 5.5 µM | 3.3 µM | 3.3 µM
9 | > 10 µM | C=C1C(=O)[C@@]23[C@@H]4C[C@@H]5C(C)(C)[C@H](O)CC[C@@]5([C@@H](OC)O4)[C@@H]2[C@@H](O)C[C@@H]1[C@H]3O [ISOLUSHININ F] | > 10 µM | > 10 µM | > 10 µM | > 10 µM
10 | > 10 µM | C=C1[C@@H]2CC[C@H]3[C@]45CCC[C@@](C)(COC(C)=O)[C@H]4[C@H](O)[C@](O)(OC5)[C@]3(C2)[C@@H]1O [ISOLUSHININ B] | > 10 µM | > 10 µM | > 10 µM | > 10 µM
11 | > 10 µM | C=C1[C@@H]2CC[C@H]3[C@]45CC[C@@H]6OC4O[C@@H](C[C@@H]5C6(C)C)[C@]3(C2)[C@@H]1O [ISOLUSHININ A] | > 10 µM | > 10 µM | > 10 µM | > 10 µM
12 | > 10 µM | C=C1C(=O)[C@]23[C@H](O)[C@H]1CC[C@H]2[C@@]12CO[C@]3(O)[C@@H](O)[C@@H]1C(C)(C)CC[C@@H]2O [ORIDONIN] | 3.9 µM | > 10 µM | > 10 µM | > 10 µM
13 | 5.7 µM | C=C1C(=O)[C@@]23[C@H](O)C[C@@H]4C(C)(C)CCC[C@@]4(COC(C)=O)[C@@H]2[C@@H](O)C[C@@H]1[C@H]3O [FLEXICANLIN A] | 0.64 µM | 9.9 µM | 9.8 µM | > 10 µM
14 | > 10 µM | C=C1[C@@H]2C[C@@H](O)[C@@H]3[C@](C2)(C(=O)O[C@H]2CC[C@@]4(C)CO[C@H]5OC[C@]23[C@H]54)[C@@H]1O [SCULPONEATIN B] | > 10 µM | > 10 µM | > 10 µM | > 10 µM
15 | > 10 µM | C=C1C(=O)[C@@]23[C@H](O)C[C@@H]4C(C)(C)CCC[C@@]4(CO)[C@@H]2[C@@H](O)C[C@@H]1[C@H]3O [KAMEBAKAURININ] | 1.8 µM | > 10 µM | > 10 µM | > 10 µM
16 | 5.2 µM | C=C1C(=O)[C@@]23[C@@H]4C[C@@H]5C(C)(C)CCC[C@@]5([C@@H](OCC)O4)[C@@H]2[C@@H](O)C[C@@H]1[C@H]3O | 0.64 µM | 3.5 µM | 4.2 µM | 2.4 µM
17 | 7 µM | C=C1C(=O)[C@@]23[C@@H]4C[C@@H]5C(C)(C)CCC[C@@]5([C@@H](OC)O4)[C@@H]2[C@@H](OC(C)=O)C[C@@H]1[C@H]3O [ISOLUSHININ D] | 1.1 µM | 4.7 µM | 6.4 µM | 6.4 µM
18 | > 10 µM | CO[C@@H]1OC[C@]2(C)CCC[C@]3(COC(=O)[C@@]45C[C@@H](CC[C@H]43)[C@H](C)C5=O)[C@H]12 [LUDONGNIN G] | > 10 µM | > 10 µM | > 10 µM | > 10 µM
19 | > 10 µM | C=C1C(=O)[C@]23C[C@H]1C[C@@H](O)[C@H]2[C@@]1(CCC[C@@]2(C)COC(=O)[C@H]21)COC3=O [LUDONGNIN A] | 3.1 µM | > 10 µM | > 10 µM | > 10 µM
